The nature of data set [1]: Toxicity in Balb/c mouse assessed as induction of weight loss at 5 mg/kg, iv dosed every 2 days for total 10 times and measured on day 21. The class given is organism-based. The note with it: in vivo, 504 h, time 21 day. The method in brief: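 Six-week male Balb/c nude mice, n = 3 per group, given various doses by i.v. injection every 2 days. Body weight monitored.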

Data set [2] relates to BT-549. As to the kind of experiment: Cytotoxicity in human BT-549 cells assessed as reduction in cell viability incubated for 72 hrs by CCK8 assay. The class given is functional, cell-based. In short, it runs like this: (§1)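 CCK-8 viability assay with a 72 h treatment. Cells seeded at 3000−4000/well and preincubated overnight. Concentration gradient applied in quadruplicate. Then 10% CCK-8 for 1 h at 37 °C and A450 read. IC50 by log(inhibitor)-response fitting.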
(Tetrazolium dyes change colour on reduction, which living cells bring about.)

Data set [3] is described as follows: Drug metabolism in PBS at 37 degC assessed as parent compound disappearance at 50 uM in presence of DTT after 90 mins by RP-HPLC analysis. The method in brief: (§2)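 50 μM conjugate (from 2 mM DMSO stock) in 10% DMSO/PBS with 150 μM DTT (final) at 37 °C. Aliquots taken at 30, 60 and 90 min for RP-HPLC: C18, 10−100% CH₃CN over 20 min in 0.1% TFA water, 0.5 mL/min, detection at 220 and 254 nm. Three repeats.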

The test system of data set [4] is A549. The experiment in a line: Antitumor activity against human A549 cells xenografted in Balb/c mouse assessed as reduction in tumor mass at 5 mg/kg, iv dosed every 2 days for total 10 times and measured on day 21 relative to untreated control. The class given is functional. The settings on record: time 21 day. The method in brief: (§3)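 Six-week male Balb/c nude mice; 1 × 10⁷ A549 cells washed in cold PBS, suspended in serum-free high-glucose DMEM, injected s.c. in right flank. At ~50 mm³ (L × W × 1/2 W), randomized into two groups, n = 7 each. 5 mg/kg in 10% DMSO/PBS (1 mg/mL) given i.v. via tail vein every 2 days ×10. Vehicle control 10% DMSO/PBS. Tumor size and body weight measured before each injection. Tumors excised and weighed at end.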
In general terms: In xenograft studies the graft and the host belong to different species.

Data set [5] deals with A549. The experiment in a line: Antitumor activity against human A549 cells xenografted in Balb/c mouse assessed as reduction in tumor size at 5 mg/kg, iv dosed every 2 days for total 10 times and measured on day 21. Format: functional, organism-based. The note with it: time 21.0 day. The method in brief:
as §3

Data set [6] concerns BT-549. As to the kind of experiment: Cytotoxicity in human BT-549 cells assessed as reduction in cell viability incubated for 48 hrs in absence of GSH-OEt by CCK8 assay. The class given is functional, cell-based. The settings on record: BT-549, 48 h. In short, it runs like this:
(§4)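 Cells grown in high-glucose DMEM with 10% FBS and penicillin/streptomycin at 37 °C, 5% CO₂. 3000−4000 cells/well seeded and preincubated overnight. Treated with a concentration gradient in quadruplicate for 48 h. Medium then replaced with 10% CCK-8 in fresh medium for 1 h at 37 °C, A450 read. IC50 from log(inhibitor)-response fit, mean SD of three independent experiments.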

A short description of data set [7]: Stability in PBS at 37 degC assessed as parent intact compound remaining level at 50 uM after 24 hrs by RP-HPLC analysis. The class given is physicochemical. The settings on record: read-out: Stabilty. In short, it runs like this: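 50 μM compound in 10% DMSO/PBS without DTT or cathepsin B at 37 °C. Sampled at 0, 4, 8, 12 and 24 h and analyzed by RP-HPLC (C18, 10−100% CH₃CN/0.1% TFA over 20 min). Three repeats.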

The subject of data set [8] is A549. The experiment in a line: Cytotoxicity in human A549 cells assessed as reduction in cell viability incubated for 72 hrs by CCK8 assay. The class given is functional, cell-based. The method in brief:
as §1

Data set [9] concerns A549. As to the kind of experiment: Cytotoxicity in human A549 cells assessed as reduction in cell viability incubated for 48 hrs in absence of GSH-OEt by CCK8 assay. The class given is functional, cell-based. The note with it: A549, 48 h. In short, it runs like this: as §4
The nature of data set [10]: Drug metabolism in PBS at 37 degC assessed as metabolite-1a formation at 50 uM in presence of DTT after 30 to 90 mins by RP-HPLC analysis. The settings on record: time 30-90 min. The method in brief: as §2
Data set [11] in a line: Toxicity in Balb/c mouse xenografted with human A549 cells assessed as induction of weight loss at 5 mg/kg, iv dosed every 2 days for total 10 times and measured on day 21. The class given is organism-based. The note with it: in vivo, 504 h, time 21 day. In short, it runs like this:
as §3

In data set [12] the test system is A549. The experiment in a line: Cytotoxicity in human A549 cells assessed as reduction in cell viability incubated for 48 hrs in presence of GSH-OEt by CCK8 assay. Format: functional, cell-based. The note with it: A549, 48 h. In short, it runs like this: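 A549 cells preincubated 2 h with 1 mM GSH-OEt, then exposed to compound for 48 h. Viability by CCK-8. Remaining steps: overnight-seeded cells (3000−4000/well), quadruplicate wells, 10% CCK-8 for 1 h at 37 °C, A450. IC50 by log(inhibitor)-response fit, mean of triplicate.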

Data set [13] is described as follows: Toxicity in Balb/c mouse xenografted with human A549 cells assessed as induction of side effect at 5 mg/kg, iv dosed every 2 days for total 10 times and measured on day 21. The settings on record: in vivo. The class given is organism-based. In short, it runs like this:
as §3

Data set [14] in a line: Drug metabolism in PBS at 37 degC assessed as metabolite-1a formation at 50 uM in presence of DTT after 30 mins by RP-HPLC analysis. In short, it runs like this: as §2
Data set [15] deals with A549. The experiment in a line: Antitumor activity against human A549 cells xenografted in Balb/c mouse assessed as reduction in tumor growth at 5 mg/kg, iv dosed every 2 days for total 10 times and measured on day 21. The class given is functional, organism-based. The note with it: time 21.0 day. The method in brief:
as §3

In data set [16] the test system is A549. The experiment in a line: Cytotoxicity in human A549 cells assessed as reduction in cell viability incubated for 48 hrs by CCK8 assay. The class given is functional, cell-based. The method in brief:
as §4

In data set [17] the test system is BT-549. As to the kind of experiment: Cytotoxicity in human BT-549 cells assessed as reduction in cell viability incubated for 48 hrs by CCK8 assay. The class given is functional, cell-based. The method in brief: as §4
The nature of data set [18]: Toxicity in Balb/c mouse assessed as induction of weight loss at 1 mg/kg, iv dosed every 2 days and measured on day 3. The class given is organism-based. The settings on record: in vivo, 72 h, time 3 day. The method in brief:
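In vivo tolerability in six-week-old male Balb/c nude mice (n = 3 per group). Compounds were given intravenously every 2 days at various dosages, and body weight was followed over time.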

The values that follow come from ChEMBL document CHEMBL4732139, “Novel N-Methylated Cyclodepsipeptide Prodrugs for Targeted Cancer Therapy” (J Med Chem, 2021).

pIC50: −log10 of the molar value. The source made the active and inactive calls. The calls are words filed in the database; no cut-off is given here. Where a SMILES comes first, the peptide text is derived from it. Bridges are numbered along the chain shown (N, C = ends). [ ]: non-standard residue; d: D form. The star is where a group is joined. NMe2Val = CC(C)[C@@H](C(=O)*)N(C)C; NMeI = CC[C@H](C)[C@H](NC)C(=O)O; NMeT = CN[C@H](C(=O)O)[C@@H](C)O; NMeL = CN[C@@H](CC(C)C)C(=O)O; dHiv = CC(C)[C@@H](O)C(=O)O; NMeA = CN[C@@H](C)C(=O)O; dNMeA = CN[C@H](C)C(=O)O

By pIC50 is commonly meant −log10 of the IC50, conventionally taken in molar units. With `CC[C@H](C)[C@H]1C(=O)N[C@@H](C)C(=O)N(C)[C@@H](CC(C)C)C(=O)N[C@@H](Cc2ccc(OC)cc2)C(=O)N(C)[C@H](C)C(=O)O[C@H](C)[C@H](N(C)C(=O)[C@H](CC(C)C)N(C)C(=O)[C@H](C)N(C)C(=O)[C@H](OC(=O)[C@H](C(C)C)[N+](C)(C)Cc2ccc(NC(=O)OCCSSCCn3cc(CCC(=O)NCCCC[C@@H]4NC(=O)[C@@H](Cc5ccc(O)cc5)NC(=O)[C@H](CC(=O)O)NC(=O)CNC(=O)[C@H](CCCNC(=N)N)NC4=O)nn3)cc2)C(C)C)C(=O)N(C)[C@@H](C)C(=O)N1C.O=C([O-])C(F)(F)F`, the Activity entry in data set [1], in [11] and in [13] was “Non-Toxic” each time. The result in data set [2], in data set [5], in [8] and in data set [15] was Active. Besides, the Drug metabolism was 100% in data set [3], “Metabolite detected” in data set [10] and “Metabolite detected” in [14]. In [4], the “fold change (FC)” value was determined as 4. The pIC50 in data set [6] was 6.51; in data set [9], 6.58; in data set [12] it was 7.69. Further, the remaining at 24 h, 50 µM in data set [7] was greater than 90%.
Turning to `CC[C@H](C)[C@H]1C(=O)N[C@@H](C)C(=O)N(C)[C@@H](CC(C)C)C(=O)N[C@@H](Cc2ccc(OC)cc2)C(=O)N(C)[C@H](C)C(=O)O[C@H](C)[C@H](N(C)C(=O)[C@H](CC(C)C)N(C)C(=O)[C@H](C)N(C)C(=O)[C@H](OC(=O)[C@H](C(C)C)N(C)C)C(C)C)C(=O)N(C)[C@@H](C)C(=O)N1C` (NMe2Val-[dHiv][NMeA][NMeL][NMeT][NMeA][NMeI]A[NMeL]Y(Me)[dNMeA]; ester 4-C), the result in data set [2] and in data set [8] was Active. The pIC50 was 7.72 in data set [16] (Homo sapiens, A549, 48 h, read-out: IC50) and 7.74 in [17] (Homo sapiens, BT-549, 48 h, read-out: IC50). For the same compound, in data set [18], the Activity entry is “Toxic”.
For `C#CCCC(=O)NCCCC[C@@H]1NC(=O)[C@@H](Cc2ccc(O)cc2)NC(=O)[C@H](CC(=O)O)NC(=O)CNC(=O)[C@H](CCCNC(=N)N)NC1=O`, the outcome in data set [2] and in data set [8] was inactive. The IC50 result in data set [16] (a549) and in data set [17] (bt-549) was “Not Active” in each case.
